Data published in ChEMBL document CHEMBL1143124, “Synthesis and structure-activity relationships of 16-ene-22-thia-1alpha,25-dihydroxy-26,27-dimethyl-19-norvitamin D3 analogs having side chains of different sizes” (Bioorg Med Chem, 2008).

Columns and labels:
[1] = target: T1, Vitamin D3 receptor (Rattus norvegicus) (UniProt P13053); assay: Displacement of [3H]1-alpha,25-(OH)2D3 from rat recombinant VDR ligand-binding domain relative to 1-alpha,25-(OH)2D3
T1 sequence (whole entry): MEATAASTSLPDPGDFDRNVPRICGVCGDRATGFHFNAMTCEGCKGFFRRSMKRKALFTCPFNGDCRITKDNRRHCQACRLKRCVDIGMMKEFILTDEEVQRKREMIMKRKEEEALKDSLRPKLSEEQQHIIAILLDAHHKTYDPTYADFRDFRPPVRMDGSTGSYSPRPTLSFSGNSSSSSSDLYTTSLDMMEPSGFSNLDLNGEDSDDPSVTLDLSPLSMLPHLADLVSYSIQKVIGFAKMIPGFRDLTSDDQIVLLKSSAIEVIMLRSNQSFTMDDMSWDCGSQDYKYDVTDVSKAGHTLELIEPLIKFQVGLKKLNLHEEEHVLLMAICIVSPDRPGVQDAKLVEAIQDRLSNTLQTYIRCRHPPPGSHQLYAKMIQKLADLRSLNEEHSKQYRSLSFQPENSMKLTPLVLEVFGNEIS
How it was run: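 His-tagged rat VDR LBD (aa 115–423) was expressed in E. coli and the sonicated lysate diluted ~1000-fold in 50 mM Tris pH 7.5 (100 mM KCl, 5 mM DTT, 0.5% CHAPS, 100 µg/ml BSA). It was incubated with [3H]-1α,25-(OH)2D3 (~5000 dpm) at 4 °C for 18 h. Free ligand was removed with dextran-coated charcoal (30 min, 4 °C) and centrifugation, and the supernatant counted. At least two runs, in duplicate.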

[2] = target: Vitamin D3 receptor (Homo sapiens) (UniProt P11473); assay: Activity at human VDR assessed as transcriptional activation in COS cells after 24 hrs by luciferase reporter gene assay relative to 1-alpha,25-(OH)2D3
Osteoclast = assay: Increase in osteoclast formation in mouse primary osteoclast cocultured cells; assay type: functional, cell-based
How it was run: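 Tibial marrow cells (1.5×10^5/well) from 5–8-wk male ddY mice were cocultured with primary calvarial cells (3×10^3/well) from newborn ddY mice. Culture was 7 days in α-MEM with 10% FBS and compound at 10^-8 to 10^-12 M, with medium renewed on day 3. Cells were formaldehyde-fixed and TRAP-stained, and TRAP-positive cells with ≥3 nuclei counted microscopically as osteoclasts.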

Compound	Activity [1]	Activity [2]	Activity (Osteoclast)
CCC(O)(CC)CS[C@@H](C)C1=CCC2/C(=C/C=C3C[C@@H](O)C[C@H](O)C3)CCC[C@]12C (stereo not given in full)	60%	104%	Dose-dependent effect
CCC(O)(CC)CCCS[C@@H](C)C1=CCC2/C(=C/C=C3C[C@@H](O)C[C@H](O)C3)CCC[C@]12C (stereo not given in full)	100%	2000%	Dose-dependent effect
CCC(O)(CC)CCCS[C@H](C)C1=CCC2/C(=C/C=C3C[C@@H](O)C[C@H](O)C3)CCC[C@]12C (stereo not given in full)	8%	20%	Dose-dependent effect
CCC(O)(CC)CCS[C@@H](C)C1=CCC2/C(=C/C=C3C[C@@H](O)C[C@H](O)C3)CCC[C@]12C (stereo not given in full)	100%	2000%	Dose-dependent effect
CCC(O)(CC)CCCCCS[C@@H](C)C1=CCC2/C(=C/C=C3C[C@@H](O)C[C@H](O)C3)CCC[C@]12C (stereo not given in full)		2%	
CCC(O)(CC)CCCCS[C@@H](C)C1=CCC2/C(=C/C=C3C[C@@H](O)C[C@H](O)C3)CCC[C@]12C (stereo not given in full)		1%	
CCC(O)(CC)CS[C@H](C)C1=CCC2/C(=C/C=C3C[C@@H](O)C[C@H](O)C3)CCC[C@]12C (stereo not given in full)	6%	9%	Dose-dependent effect
CCC(O)(CC)CCS[C@H](C)C1=CCC2/C(=C/C=C3C[C@@H](O)C[C@H](O)C3)CCC[C@]12C (stereo not given in full)	4%	27%	Dose-dependent effect
